pIC50, pKd, pKi: −log10 of the molar value.
Columns and labels:
[1] = molecular target: T1, Replicase polyprotein 1ab (Middle East respiratory syndrome-related coronavirus (isolate United Kingdom/H123990006/2012), UniProt K9N7C7); assay: Inhibition of MERS-CoV papain-like protease using Z-Arg-Leu-Arg-Gly-Gly-AMC as substrate preincubated for 5 mins followed by substrate addition and measured for 10 mins by fluorescence assay
[2] = molecular target: T1, Replicase polyprotein 1ab; assay: Competitive-inhibition of MERS-CoV papain-like protease using varying levels of Z-Arg-Leu-Arg-Gly-Gly-AMC as substrate by Dixon-plot analysis
[3] = molecular target: T1, Replicase polyprotein 1ab; assay: Binding affinity to MERS-CoV papain-like protease by SPR analysis
In short: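 SPR on Biacore T200. Enzyme at 50 µg/mL in 10 mM sodium acetate pH 5.5 amine-coupled to CM5 chip (~10,000 RU); blank flow cells as reference. Compounds 0-50 µM (2-fold series) in PBSP + 0.5 mM TCEP, 2% DMSO, 30 µL/min, 25°C; double-referenced. KD from steady-state responses fit to rectangular hyperbola; rate constants from global 1:1 Langmuir fit.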

T1 sequence (K9N7C7 854-2740 limits assumed): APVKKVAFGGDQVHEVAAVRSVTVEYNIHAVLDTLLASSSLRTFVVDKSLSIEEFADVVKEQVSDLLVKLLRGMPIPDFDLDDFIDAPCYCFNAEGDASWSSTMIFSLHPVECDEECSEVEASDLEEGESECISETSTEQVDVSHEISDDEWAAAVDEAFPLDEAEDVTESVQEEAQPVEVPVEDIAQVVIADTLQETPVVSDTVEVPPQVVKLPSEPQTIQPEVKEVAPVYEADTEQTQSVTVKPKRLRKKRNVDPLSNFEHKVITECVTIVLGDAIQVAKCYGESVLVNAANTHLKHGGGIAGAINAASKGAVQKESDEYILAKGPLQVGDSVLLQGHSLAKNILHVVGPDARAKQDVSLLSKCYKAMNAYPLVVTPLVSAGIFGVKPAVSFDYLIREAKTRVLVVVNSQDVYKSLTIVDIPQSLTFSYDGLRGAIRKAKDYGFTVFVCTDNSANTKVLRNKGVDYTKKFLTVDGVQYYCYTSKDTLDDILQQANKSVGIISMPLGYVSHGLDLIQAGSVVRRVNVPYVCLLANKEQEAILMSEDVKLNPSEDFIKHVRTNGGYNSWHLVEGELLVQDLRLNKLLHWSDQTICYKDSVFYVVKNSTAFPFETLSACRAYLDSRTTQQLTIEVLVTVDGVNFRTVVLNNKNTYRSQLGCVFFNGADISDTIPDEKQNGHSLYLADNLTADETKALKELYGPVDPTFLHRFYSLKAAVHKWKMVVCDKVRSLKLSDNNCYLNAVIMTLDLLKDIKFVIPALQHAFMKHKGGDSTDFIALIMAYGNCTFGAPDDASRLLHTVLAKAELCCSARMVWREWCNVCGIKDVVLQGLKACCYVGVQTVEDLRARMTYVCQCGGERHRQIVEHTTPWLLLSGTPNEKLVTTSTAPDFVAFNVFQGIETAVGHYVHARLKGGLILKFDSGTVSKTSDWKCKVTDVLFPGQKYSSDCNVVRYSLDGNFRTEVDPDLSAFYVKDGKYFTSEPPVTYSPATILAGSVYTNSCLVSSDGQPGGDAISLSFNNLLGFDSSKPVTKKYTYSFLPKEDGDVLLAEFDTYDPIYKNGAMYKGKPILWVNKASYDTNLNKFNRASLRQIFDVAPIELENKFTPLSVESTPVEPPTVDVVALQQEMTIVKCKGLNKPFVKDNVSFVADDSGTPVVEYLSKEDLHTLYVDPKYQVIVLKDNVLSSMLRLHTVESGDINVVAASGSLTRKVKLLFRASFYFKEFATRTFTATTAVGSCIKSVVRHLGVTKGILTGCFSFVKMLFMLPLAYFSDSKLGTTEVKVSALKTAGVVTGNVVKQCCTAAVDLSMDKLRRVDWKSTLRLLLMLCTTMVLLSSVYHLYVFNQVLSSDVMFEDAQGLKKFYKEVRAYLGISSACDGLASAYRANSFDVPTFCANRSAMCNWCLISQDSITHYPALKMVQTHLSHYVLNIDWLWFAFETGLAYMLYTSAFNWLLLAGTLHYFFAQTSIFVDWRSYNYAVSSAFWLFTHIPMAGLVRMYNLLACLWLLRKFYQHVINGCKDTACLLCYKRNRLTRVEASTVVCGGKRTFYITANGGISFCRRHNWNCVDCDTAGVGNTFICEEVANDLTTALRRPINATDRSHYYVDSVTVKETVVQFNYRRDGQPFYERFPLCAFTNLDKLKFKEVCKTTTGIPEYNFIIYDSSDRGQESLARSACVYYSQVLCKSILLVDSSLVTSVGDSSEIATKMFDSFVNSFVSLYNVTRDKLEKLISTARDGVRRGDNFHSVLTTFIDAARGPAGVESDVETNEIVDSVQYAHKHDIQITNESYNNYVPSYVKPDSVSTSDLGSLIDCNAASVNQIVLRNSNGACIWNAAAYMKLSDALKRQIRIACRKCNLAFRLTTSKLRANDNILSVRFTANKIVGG

O=C(NC1=CC=CC2C(=O)C=C(c3nn[nH]n3)OC12)c1ccc(OCCCCc2ccccc2)cc1 (stereo not drawn) [ONO-1078]
pIC50 [1]: 4.60 | pKi [2]: 3.90 | pKd [3]: 4.85
